Data taken from ChEMBL document CHEMBL1139420, “Antibacterial profile against drug-resistant Staphylococcus epidermidis clinical strain and structure-activity relationship studies of 1H-pyrazolo[3,4-b]pyridine and thieno[2,3-b]pyridine derivatives” (Bioorg Med Chem, 2008).
In brackets after ≈: the same amount, converted by molar mass. Activity calls are given as the source filed them. The rule behind the calls is not given here.

Legend:
[1] = system: Serratia marcescens; test: Antibacterial activity against drug-resistant Serratia marcescens clinical isolate assessed as inhibition zone diameter after 24 hrs by antibacterial susceptibility test; format: functional, organism-based
[2] = system: Klebsiella pneumoniae; test: Antibacterial activity against drug-resistant Klebsiella pneumoniae clinical isolate assessed as inhibition zone diameter after 24 hrs by antibacterial susceptibility test; format: functional, organism-based
[3] = system: Staphylococcus epidermidis; test: Antibacterial activity against drug-resistant Staphylococcus epidermidis clinical isolate assessed as inhibition zone diameter after 24 hrs by antibacterial susceptibility test; format: functional
[4] = system: Proteus mirabilis; test: Antibacterial activity against drug-resistant Proteus mirabilis clinical isolate assessed as inhibition zone diameter after 24 hrs by antibacterial susceptibility test; format: functional, organism-based
[5] = system: Escherichia coli; test: Antibacterial activity against drug-resistant Escherichia coli clinical isolate assessed as inhibition zone diameter after 24 hrs by antibacterial susceptibility test; format: functional, organism-based
[6] = system: Enterococcus faecalis; test: Antibacterial activity against drug-resistant Enterococcus faecalis clinical isolate assessed as inhibition zone diameter after 24 hrs by antibacterial susceptibility test; format: functional, organism-based
[7] = Cytotoxicity against human PBMC assessed as cell viability at 700 uM after 3 to 5 days by XTT method; format: cell-based; conditions: PBMC (peripheral blood mononuclear cells), read-out: Activity
Outline: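 Human PBMCs from healthy donors isolated by density gradient from buffy coats, kept in RPMI 1640 with 10% heat-inactivated FBS, penicillin, streptomycin, 2 mM glutamine, 10 mM Hepes; stimulated 2–3 days with 5 µg/mL PHA, then kept with 5 U/mL IL-2. Compound at 700 µM, 5% CO2, 37 °C; XTT added, OD 450 nm after 2 h; duplicate, at least three times.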

[8] = system: Acinetobacter calcoaceticus; test: Antibacterial activity against drug-resistant Acinetobacter calcoaceticus clinical isolate assessed as inhibition zone diameter after 24 hrs by antibacterial susceptibility test; format: functional, organism-based
[9] = system: Enterobacter cloacae; test: Antibacterial activity against drug-resistant Enterobacter cloacae clinical isolate assessed as inhibition zone diameter after 24 hrs by antibacterial susceptibility test; format: functional, organism-based
[10] = system: Pseudomonas aeruginosa; test: Antibacterial activity against drug-resistant Pseudomonas aeruginosa clinical isolate assessed as inhibition zone diameter after 24 hrs by antibacterial susceptibility test; format: functional, organism-based
[11] = system: Staphylococcus epidermidis; test: Antibacterial activity against drug-resistant Staphylococcus epidermidis clinical isolate after 24 hrs by macro-dilution broth method; format: functional

Compound | Activity [1] | Activity [2] | inhibition zone (IZ) [3] | Activity [4] | Activity [5] | Activity [6] | viability at 700 µM [7] | Activity [8] | Activity [9] | Activity [10] | MIC [11]
O=C(O)c1cnc2sccc2c1Nc1cccc([N+](=O)[O-])c1 | inactive | inactive | 0 mm | inactive | inactive | inactive | 100% | inactive | inactive | inactive | 
Cc1ccc(Nc2c(C(=O)O)cnc3c2cnn3-c2ccccc2)cc1 | inactive | inactive | 0 mm | inactive | inactive | inactive | 100% | inactive | inactive | inactive | 
COc1cccc(Nc2c(C(=O)O)cnc3sccc23)c1 | inactive | inactive | 0 mm | inactive | inactive | inactive | 100% | inactive | inactive | inactive | 
O=C(O)c1cnc2sccc2c1Nc1cccc(F)c1 | inactive | inactive | 0 mm | inactive | inactive | inactive | 100% | inactive | inactive | inactive | 
O=C(O)c1cnc2c(cnn2-c2ccccc2)c1Nc1cccc(Cl)c1 | inactive | inactive | 17 mm | inactive | inactive | inactive | 100% | inactive | inactive | inactive | 16 µg/mL (≈ 43.9 µM)
O=C(O)c1cnc2sccc2c1Nc1ccc(Cl)cc1 | inactive | inactive | 0 mm | inactive | inactive | inactive | 100% | inactive | inactive | inactive | 
COc1cccc(Nc2c(C(=O)O)cnc3c2cnn3-c2ccccc2)c1 | inactive | inactive | 15 mm | inactive | inactive | inactive | 100% | inactive | inactive | inactive | 16 µg/mL (≈ 44.4 µM)
O=C(O)c1cnc2sccc2c1Nc1ccc([N+](=O)[O-])cc1 | inactive | inactive | 0 mm | inactive | inactive | inactive | 100% | inactive | inactive | inactive | 
O=C(O)c1cnc2sccc2c1Nc1cccc(Cl)c1 | inactive | inactive | 0 mm | inactive | inactive | inactive | 100% | inactive | inactive | inactive | 
O=C(O)c1cnc2sccc2c1Nc1ccccc1 | inactive | inactive | 0 mm | inactive | inactive | inactive | 100% | inactive | inactive | inactive | 
Cc1cccc(Nc2c(C(=O)O)cnc3sccc23)c1 | inactive | inactive | 0 mm | inactive | inactive | inactive | 100% | inactive | inactive | inactive | 
O=C(O)c1cnc2c(cnn2-c2ccccc2)c1Nc1ccc([N+](=O)[O-])cc1 | inactive | inactive | 0 mm | inactive | inactive | inactive | 88% | inactive | inactive | inactive | 
O=C(O)c1cnc2c(cnn2-c2ccccc2)c1Nc1ccccc1 | inactive | inactive | 0 mm | inactive | inactive | inactive | 91% | inactive | inactive | inactive | 
Cc1ccc(Nc2c(C(=O)O)cnc3sccc23)cc1 | inactive | inactive | 0 mm | inactive | inactive | inactive | 100% | inactive | inactive | inactive | 
O=C(O)c1cnc2c(cnn2-c2ccccc2)c1Nc1ccc(Br)cc1 | inactive | inactive | 10 mm | inactive | inactive | inactive | 92% | inactive | inactive | inactive | 
O=C(O)c1cnc2sccc2c1Nc1ccc(Br)cc1 | inactive | inactive | 0 mm | inactive | inactive | inactive | 100% | inactive | inactive | inactive | 
O=C(O)c1cnc2sccc2c1Nc1ccc(F)cc1 | inactive | inactive | 0 mm | inactive | inactive | inactive | 100% | inactive | inactive | inactive | 
COc1ccc(Nc2c(C(=O)O)cnc3c2cnn3-c2ccccc2)cc1 | inactive | inactive | 0 mm | inactive | inactive | inactive | 100% | inactive | inactive | inactive | 
COc1ccc(Nc2c(C(=O)O)cnc3sccc23)cc1 | inactive | inactive | 0 mm | inactive | inactive | inactive | 100% | inactive | inactive | inactive | 
CN[C@H](CC(C)C)C(=O)N[C@H]1C(=O)N[C@@H](CC(N)=O)C(=O)N[C@H]2C(=O)N[C@H]3C(=O)N[C@H](C(=O)N[C@H](C(=O)O)c4cc(O)cc(O)c4-c4cc3ccc4O)[C@H](O)c3ccc(c(Cl)c3)Oc3cc2cc(c3O[C@@H]2O[C@H](CO)[C@@H](O)[C@H](O)[C@H]2O[C@H]2C[C@](C)(N)[C@H](O)[C@H](C)O2)Oc2ccc(cc2Cl)[C@H]1O [VANCOMYCIN] |  |  | 15 mm |  |  |  |  |  |  |  | 
O=C(O)c1cnc2c(cnn2-c2ccccc2)c1Nc1ccc(Cl)cc1 | inactive | inactive | 0 mm | inactive | inactive | inactive | 100% | inactive | inactive | inactive | 
O=C(O)c1cnc2c(cnn2-c2ccccc2)c1Nc1cccc([N+](=O)[O-])c1 | inactive | inactive | 12 mm | inactive | inactive | inactive | 100% | inactive | inactive | inactive | 
O=C(O)c1cnc2sccc2c1Nc1cccc(Br)c1 | inactive | inactive | 0 mm | inactive | inactive | inactive | 100% | inactive | inactive | inactive | 
